Here are results for 40 compounds from PubChem BioAssay.

The source made the active and inactive calls.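 Rule for the calls, unless noted: active = primary screen active whose calcium signal fell more than 3 SD beyond the full-serotonin control mean in both duplicate plates; inactive = the rest.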

One experiment addresses Short transient receptor potential channel 4 (Mus musculus) (UniProt Q9QUQ5). Briefly: calcium flux activators in TRPC4/5HT1a cells, counter-screen for TRPC4 activator project, cell-based, second counter screen, HEK293 TRPC4/5HT1a, Fluo-4 (AID 434977;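 active = calcium signal rise above buffer-control mean plus 5 SD in both duplicates, and also a hit in the primary screen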;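 for activation: plate controls were assay buffer for no effect and maximal serotonin response for full effect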). The conditions noted are these: Fluo-4 calcium flux, at 10 µM; active compounds read high.
Take `CCCn1c(NCc2cc(OC)ccc2OC)nc2ccccc21`: the outcome was inactive.
Still for that read-out and setting: the value for `COC(=O)c1ccc(NC(=O)CCN2CCN(Cc3ccccc3)CC2)cc1` was “inactive”; that for `Cn1c(=O)c2c(nc(SCCN3CCCCC3)n2Cc2ccccc2)n(C)c1=O` was “inactive”; that for `O=C(NCc1ccccc1Cl)/C(=C\c1cccnc1)NC(=O)c1ccccc1` was “inactive”.
Turning to `COC(=O)[C@@]12CCCN1[C@H](c1ccc(-c3ccc(OC)cc3)cc1)[C@@H]1C(=O)N(C)C(=O)[C@@H]12`, the outcome was inactive.
Same read-out and setting: the value for `COc1ccc(-c2cc(C(F)(F)F)nc(N3CCN(C)CC3)n2)cc1` was “inactive”; that for `CCOc1ccc(NS(=O)(=O)c2ccc(NC(=S)NC(=O)CC(C)C)cc2)cc1` was “inactive”.
`CCCN(CCC)CCCNC(=O)c1cc2c(=O)n(C)c3ccccc3c2n1C`: the activation is 6.09% (active).
Turning to `COc1ccc(CNCC(O)(c2ccccc2)c2ccccc2)cc1OC`, the result was inactive.
On the same count and under the same terms, the value for `CCOc1cc2[nH]c(=S)n(C3CC3)c(=O)c2cc1OCC` was “inactive”; that for `CCOC(=O)c1c(C(F)(F)C(F)(F)C(F)(F)C(F)(F)F)n[nH]c1C` was “inactive”; that for `Cn1c(=O)cc(OCCCC(=O)NCCCN2CCN(Cc3ccccc3)CC2)c2ccccc21` was “inactive”.
The same measure, in the same setting: with `CC(=O)C1=C(O)C(=O)N(Cc2ccco2)C1c1ccc2c(c1)OCO2` (configuration not stated) the entry was “inactive”.
Still for that read-out and setting: the value for `CCc1cc2c(SCC(=O)N(C)C3CCS(=O)(=O)C3)ncnc2s1` (configuration not stated) was “inactive”; that for `OC(CNCC1CCCO1)Cn1c2ccc(Br)cc2c2cc(Br)ccc21` (configuration not stated) was “inactive”; that for `CCN1CCN(c2ccc(S(=O)(=O)N3CCCCC3)cc2NC(=O)c2cccc(F)c2)CC1` was “inactive”.
As to `COC(=O)/C=C1\SC(=NC(=O)c2cccc(Cl)c2)NC1=O`, the result was inactive.
Same read-out and setting: with `CCCc1ccc(OCc2ccc(C(=O)N3CCCC3)o2)cc1` the entry was “inactive”.
Regarding `Cc1ccc(-c2csc3ncnc(NCCN4CCOCC4)c23)cc1`, the result was inactive.
Still for that read-out and setting: with `Cn1c(=O)n(CCCO)c(=O)c2c1nc1n2CCCN1Cc1ccccc1` the entry was “inactive”.
On the same count and under the same terms, with `O=C(NC1CC1)c1ccc2c(c1)N(Cc1ccc(Cl)cc1)CCS2` the entry was “inactive”.
Same read-out and setting: the value for `O=C(COc1ccccc1-c1ccccc1)NCc1ccco1` was “inactive”; that for `CCOc1ccc2nc(NCCNC(=O)C3CC3)c(C)cc2c1` was “inactive”.

System in the next experiment: not listed separately
Briefly: serotonin-gated TRPC4 signal block – cell-based, second counter screen, HEK293 TRPC4/5HT1a, Fluo-4, counter-screen for TRPC4 inhibitor project, confirmation (AID 434978).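 For outcome: serotonin given first at submaximal then at maximal dose after compound preincubation.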 Particulars: Fluo-4 calcium flux, at 10 µM, serotonin added to trigger calcium flux; active compounds read high. Summed up:
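System: HEK293 line stably carrying TRPC4 plus 5HT1a receptor. Schedule: 110 s each for compound, submaximal and ECmax serotonin. Technique: kinetic Fluo-4 fluorescence readout of calcium flux. Replication: duplicate plates.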
Consider `Cc1cc(N2CCCCC2)nc(NCc2ccccc2)n1`, for which the outcome was inactive.
Still for that read-out and setting: the value for `COCCNC(=O)/C(C#N)=C/c1cc(C(C)C)c(OC)cc1C` was “inactive”; that for `CCN1CCN(c2ccc(S(=O)(=O)N3CCCCC3)cc2NC(=O)COc2cc(C)ccc2Cl)CC1` was “inactive”; that for `FC(F)(F)COc1nc(N2CCCCC2)nc(N2CCNCC2)n1` was “inactive”.
Consider `CCSc1nnc([C@H](Cc2c[nH]c3ccccc23)NC(=O)OC(C)(C)C)o1`, for which the outcome was inactive.
Consider `COc1ccc(/C=C(\C#N)C(=O)N2CCOCC2)cc1Br`, for which the outcome was inactive.
As for `N#Cc1ccc(OCC(O)CN2CCN(c3ncc(C(F)(F)F)cc3Cl)CC2)cc1` (configuration not stated), the outcome was inactive.
Take `CCCC1=C(C(=O)OCC)C(c2cc(Cl)cc(OC)c2OCC(=O)OCC)NC(=O)N1` (configuration not stated): the outcome was inactive.
Consider `CCCCCc1ccc(OCCCC[n+]2ccccc2)c(CCCCC)c1`, for which the outcome was inactive.
The same measure, in the same setting: the value for `CC(C)(C)c1ccccc1OCCCCCn1ccnc1` was “inactive”.
Take `CCOC(=O)COc1cc(-n2c(=S)[nH]c3ccccc3c2=O)c(Cl)cc1Cl`: the outcome was inactive.
In the case of `CCCCc1nc(N2CCOCC2)c(C#N)c2c1CCCC2`, the inhibition is 36.5% (active).
For the compound `CCN1CCN(c2ccc(NC(=O)CCc3c(C)nc4c(-c5ccc(F)cc5)c(C)nn4c3C)cc2)CC1`, the outcome was inactive.
For the compound `CCOc1cc(/C=C(\C#N)C(=O)Nc2cccc(C(=O)O)c2)cc(Br)c1OC(=O)c1ccc(OC)cc1`, the result was inactive.
On the same count and under the same terms, the value for `COc1ccc(Cl)c2sc(N(CCN(C)C)C(=O)c3ccc4c(c3)OCCO4)nc12` was “inactive”.
On the same count and under the same terms, with `CCCCN1C(=O)C(=O)N(CC(=O)Nc2cc(OCC)c(N3CCOCC3)cc2OCC)C1=O` the entry was “inactive”.
Take `CN(C)CCOc1ccc2ccccc2c1`: the result was inactive.
Still for that read-out and setting: the value for `CCCn1c(NCc2cc(OC)ccc2OC)nc2ccccc21` was “inactive”.
Still for that read-out and setting: the value for `COC(=O)c1ccc(NC(=O)CCN2CCN(Cc3ccccc3)CC2)cc1` was “inactive”; that for `Cn1c(=O)c2c(nc(SCCN3CCCCC3)n2Cc2ccccc2)n(C)c1=O` was “inactive”.
For the compound `O=C(NCc1ccccc1Cl)/C(=C\c1cccnc1)NC(=O)c1ccccc1`, the outcome was inactive.
Turning to `COC(=O)[C@@]12CCCN1[C@H](c1ccc(-c3ccc(OC)cc3)cc1)[C@@H]1C(=O)N(C)C(=O)[C@@H]12`, the result was inactive.
Same read-out and setting: the value for `COc1ccc(-c2cc(C(F)(F)F)nc(N3CCN(C)CC3)n2)cc1` was “inactive”.
Same read-out and setting: the value for `CCOc1ccc(NS(=O)(=O)c2ccc(NC(=S)NC(=O)CC(C)C)cc2)cc1` was “inactive”.
